From ChEMBL document CHEMBL1154569, “Scalarane and homoscalarane compounds from the nudibranchs Glossodoris sedna and Glossodoris dalli: chemical and biological properties” (J Nat Prod, 2000)
Calls of active or inactive are those of the source. The calls are words filed in the database; no cut-off is given here.

Key:
[1] = Inhibition of cytosolic PLA2
Summary of the method: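 Measured in RBL-2H3 cells stimulated with ionomycin.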

Gambusia affinis = test: Ichthyotoxicity against Gambusia affinis at 0.1 ppm

## CC(=O)O[C@@H]1C[C@@H]2[C@@]3(C)CCCC(C)(C)[C@@H]3CC[C@@]2(C)[C@@H]2CC=C3CO[C@@H](O)[C@@H]3[C@@]12C
[1]
  Activity: inactive
Gambusia affinis
  Activity: inactive

## CC(=O)OC[C@]12CCCC(C)(C)[C@@H]1CC[C@]1(C)[C@@H]2C[C@@H](O)[C@]2(C)[C@@H](C=O)C(C(C)=O)=CC[C@@H]12
[1]
  IC50: 18 µM

## C[C@@H]1O[C@@H](O)[C@H]2C1=CC[C@H]1[C@]3(C)CC[C@H]4C(C)(C)CCC[C@]4(C)[C@H]3C[C@@H](O)[C@]21C
[1]
  Activity: inactive
Gambusia affinis
  Activity: inactive

## CC(=O)O[C@H]1C[C@@H]2[C@@]3(C)CCCC(C)(C)[C@@H]3CC[C@@]2(C)[C@@H]2CC=C3CO[C@@H](O)[C@@H]3[C@@]12C
[1]
  Activity: inactive
Gambusia affinis
  Activity: inactive

## CC(=O)OC[C@]12CCCC(C)(C)[C@@H]1CC[C@]1(C)[C@@H]2C[C@@H](O)[C@]2(C)[C@@H]3C(=CC[C@@H]12)[C@H](C)O[C@H]3O
[1]
  Activity: inactive
Gambusia affinis
  Activity: inactive

## CC(=O)O[C@H]1C[C@@H]2[C@@]3(C)CCCC(C)(C)[C@@H]3CC[C@@]2(C)[C@@H]2CC=C(C=O)[C@H](C=O)[C@@]12C [SCALARADIAL]
[1]
  IC50: 0.6 µM
Gambusia affinis
  Activity: Active
